The source of these data is article PMC10100262 (Chemmedchem, 2022).

Molecules are shown by their SMILES.

What is called logD is lipophilicity at a set pH, counting ionised and neutral species. Low values mean lower lipophilicity, high ones higher lipophilicity.

The format of data set [1] is in vitro ADME. To be noted: pooled human serum, 37 °C; activity in precipitated serum protein pellet. The essentials:
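68Ga-labeled peptide conjugate (20–25 MBq; molar activity set to 1 GBq/μmol) incubated in pooled human serum at 37 °C. Samples taken at 15-min intervals into an equal volume of ice-cold ethanol, held 1 min on ice and centrifuged 90 s. Activity measured in pellet and supernatant; supernatant analyzed by radio-HPLC. Three experiments per radioligand.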

A short description of data set [2]: Determination of log D. In kind it is physicochemical. The conditions noted are these: pH 7.4. Put shortly: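 68Ga-labeled peptide conjugate, molar activity adjusted to 1 GBq/μmol, 0.7–1 MBq per test. Partitioned between 1-octanol and 0.05 M phosphate buffer pH 7.4 by vigorous shaking for 2 min. Phases separated by centrifugation; equal aliquots of each phase γ-counted. Run thrice, each in triplicate.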

Consider `C[C@@H](O)[C@H](NC(=O)[C@@H]1CSSC[C@H](NC(=O)[C@@H](Cc2ccccc2)NC(=O)CN2CCN(CC(=O)O)CCN(CC(=O)O)CCN(CC(=O)O)CC2)C(=O)N[C@@H](Cc2ccc(O)cc2)C(=O)N[C@H](Cc2c[nH]c3ccccc23)C(=O)N[C@@H](CCCCN)C(=O)N[C@@H]([C@@H](C)O)C(=O)N1)C(=O)O` [[^68Ga]Ga‐8, metal not drawn], for which, in data set [1], the “protein‐associated activity (protein‐bound activity fraction)” value was determined as 19.7±2.2%. In data set [2] (1‐octanol/phosphate buffer), the log distribution coefficient (logD) is -4.09 ± 0.07.
As to `C[C@@H](O)[C@H](NC(=O)[C@@H]1CSSC[C@H](NC(=O)[C@@H](Cc2ccccc2)NC(=O)CCC(C(=O)O)N2CCN3CCN(CCN(CC(=O)O)CC3)CC2)C(=O)N[C@@H](Cc2ccc(O)cc2)C(=O)N[C@H](Cc2c[nH]c3ccccc23)C(=O)N[C@@H](CCCCN)C(=O)N[C@@H]([C@@H](C)O)C(=O)N1)C(=O)O` (some centres unmarked) [[^68Ga]Ga‐11, metal not drawn], the “protein‐associated activity (protein‐bound activity fraction)” value in data set [1] is 15.7±3.6%. The compound also returned a logD in data set [2] of -3.02 ± 0.08.
`C[C@@H](O)[C@H](NC(=O)[C@@H]1CSSC[C@H](NC(=O)[C@@H](Cc2ccccc2)NC(=O)CC[C@H](C(=O)O)N2CCN(CC(=O)O)CCN(CC(=O)O)CC2)C(=O)N[C@@H](Cc2ccc(O)cc2)C(=O)N[C@H](Cc2c[nH]c3ccccc23)C(=O)N[C@@H](CCCCN)C(=O)N[C@@H]([C@@H](C)O)C(=O)N1)C(=O)O` [[^68Ga]Ga‐10, metal not drawn]: the “protein‐associated activity (protein‐bound activity fraction)” value in data set [1] was 16.9±3.5%. For the same compound, the pH-dependent lipophilicity (logD) in data set [2] (1‐octanol/phosphate buffer) was -3.72 ± 0.02.
Turning to `C[C@@H](O)[C@H](NC(=O)[C@@H]1CSSC[C@H](NC(=O)[C@@H](Cc2ccccc2)NC(=O)CCC(C(=O)O)N2CCN(CC(=O)O)CCN(CC(=O)O)CCN(CC(=O)O)CC2)C(=O)N[C@@H](Cc2ccc(O)cc2)C(=O)N[C@H](Cc2c[nH]c3ccccc23)C(=O)N[C@@H](CCCCN)C(=O)N[C@@H]([C@@H](C)O)C(=O)N1)C(=O)O` (some centres unmarked) [[^68Ga]Ga‐9, metal not drawn], the “protein‐associated activity (protein‐bound activity fraction)” value in data set [1] turned out to be 29.0±3.5%. In data set [2], this compound came in with a logD of -4.11 ± 0.11.
